Screening data as filed in PubChem.
An excerpt weighted towards active compounds, which were near 2.5% of everything screened.
HTRA1 inhibitor – HTRA1 (human) protease inhibition; Q92743; recombinant HTRA1, FP-rhodamine activity-based probe, fluorescence polarization; inhibition, % at 5.96 µM; 340,000 tested, 0.5% active; AID 504803; in the data active = inhibition above about 36%;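 note: 0% = enzyme with DMSO and 100% = wells lacking enzyme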
TCR CD3 inh – blocks the human TCR-CD3 interaction; TAMRA-labeled TCR probe fluorescence, biochemical; inhibition, % at 9.4 µM; 360,000 tested, 0.37% active; AID 651800; in the data active = inhibition above about 19%;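 note: recombinant mutant TCR 2C K166C tagged with TAMRA read by polarization; 0% = receptor in buffer alone and 100% = receptor with positive control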
SIAE primary – human SIAE inhibition, primary screen; 370,000 tested, 0.69% active; Q9HAT2; AID 1053197; SIAE FP-Rh probe binding, fluorescence polarization; inhibition, % at 9.66 µM;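 active = inhibition above a cutoff: mean of compounds within the control limits plus 3 SD of those, cut at about 17% in these data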;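 note: 0% = plate median of compound wells and 100% = probe without SIAE protein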
ABHD4 inh – inhibits mouse alpha/beta hydrolase domain 4; Q8VD66; purified mABHD4, FP-Rh probe fluorescence polarization; inhibition, % at 8.92 µM; 370,000 tested, 0.54% active; AID 720543;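 active = inhibition exceeding the mean over every tested compound plus 3 SD, cut at about 30% in these data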;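 note: 0% = plate median of compound wells and 100% = S159A mutant with DMSO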
Target sequence (Q8VD66 whole entry, looked up, the tested form may be a part): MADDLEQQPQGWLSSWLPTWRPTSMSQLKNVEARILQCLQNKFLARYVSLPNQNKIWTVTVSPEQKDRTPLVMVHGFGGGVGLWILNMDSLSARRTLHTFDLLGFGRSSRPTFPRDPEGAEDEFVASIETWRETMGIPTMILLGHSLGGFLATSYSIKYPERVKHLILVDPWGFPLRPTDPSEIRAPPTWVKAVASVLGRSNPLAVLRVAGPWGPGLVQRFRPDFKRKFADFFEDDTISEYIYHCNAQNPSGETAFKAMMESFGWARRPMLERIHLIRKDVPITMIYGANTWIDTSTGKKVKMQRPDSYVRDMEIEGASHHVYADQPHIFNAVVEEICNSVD
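system = mouse ABHD4 enzyme, wild type | medium = HEPES pH 7.0, NaCl, Pluronic buffer | also added = FP-Rh probe | incubation = Enzyme–compound pre-incubation 45 min, then probe 60 min, both 25 °C | technique = fluorescence polarization, excitation 525 nm, emission 598 nm, BODIPY TMR filters | controls = S159A mutant high control, sample median low control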
rCAG RNA binder – r(CAG) repeat RNA binding. TO-PRO-1 dye displacement fluorescence. 370,000 tested, 1.3% active. inhibition, % at 3 µM. AID 651821;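 active = inhibition above the plate cutoff, the mean of all test compounds on that plate plus 3 SD, cut at about 35% in these data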;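 note: 0% = DMSO alone and 100% = 100 µM mitoxantrone as full dye displacement; higher means more dye released from RNA so lower well fluorescence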
ABHD4 confirm – ABHD4 (mouse) inhibition, FP confirmation; inhibition, % at 8.92 µM; purified mABHD4, FP-Rh probe fluorescence polarization; 1,800 tested, 55% active; shares compounds with ABHD4 inh;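 active = mean inhibition across replicates above the hit cutoff set in the primary screen, cut at about 30% in these data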;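 note: 0% = wild-type ABHD4 with DMSO and 100% = catalytically dead S159A mutant with DMSO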
Active calls of the source: *; i = inactive; · = not tested or not shown.

SMILES	HTRA1 inhibitor	TCR CD3 inh	SIAE primary	ABHD4 inh	rCAG RNA binder	ABHD4 confirm
O=C(O)c1cc(N=Nc2c(O)ccc3ccccc23)cc(C(=O)O)c1	5.8	-7.6	-4.7	-2.8	-1.4	·
Cc1cccc(C(=O)OCC(=O)NC2CCCCCCC2)c1	-10.5	-8.4	-9.6	-10.3	-2.3	·
Nc1cccc2[nH]c(=O)c3ccccc3c12	9.0	2.6	16.4	30.7*	11.7	12.2
CC(C)CCN1CCN(Cc2coc3ccccc3c2=O)CC1CCO (centres undefined)	12.9	-9.0	0.2	-3.8	-2.6	·
Cn1c2ccccc2c2cnn(CC(=O)Nc3ccc(F)cc3F)c(=O)c21	1.4	1.3	-24.1	-4.8	-0.9	·
COc1ccccc1[C@@H]1C(c2ccccc2)=NN(c2ccc(Br)cc2)[C@H]1C(=O)N1CCOC1=O	-14.5	1.2	-6.3	48.7*	12.2	-2.5
N=C1SC(CC(=O)Nc2ccc([N+](=O)[O-])cc2)C(=O)N1c1ccccc1 (centres undefined)	·	-0.7	0.0	-14.6	8.7	·
COc1ccc(NC(=O)CCN2C(=O)c3ccc([N+](=O)[O-])cc3C2=O)c(OC)c1	3.7	3.3	13.6	9.6	-0.7	·
COc1ccc(/C=C(\NC(=O)c2ccc(OC)cc2)C(=O)Nc2cccc(C(=O)O)c2)cc1	-2.6	-3.4	-6.7	-8.7	17.5	·
CCOC(=O)CSc1nc(Nc2ccc3c(c2)OCO3)c2ccccc2n1	-8.5	-0.8	9.4	40.0*	3.0	32.4*
C/C(=N\Nc1nc2ccccc2[nH]1)c1ccc(Cl)s1	10.9	1.9	10.6	30.7*	4.1	22.7
CC[C@@H](C)[C@H](CNC)NC[C@@H](Cc1cccc2ccccc12)NCCc1cccc(C(F)(F)F)c1	-7.4	0.4	0.3	49.5*	1.7	50.8*
CCCc1cc(=O)oc2c(CN3CCCC3)c(O)ccc12	6.5	0.7	3.1	2.6	1.3	·
CC(=Nc1ccc(O)cc1)c1sc2ccccc2c1O	9.8	7.9	2.2	38.7*	4.9	0.0
CC(C)c1cc(CN2CCN(C3CCCC3)C(CCO)C2)[nH]n1 (centres undefined)	-1.3	-2.7	2.1	-1.0	-5.8	·
COc1cc(-n2nc(C)c3c2OC(N)=C(C#N)C3c2ccccc2)c(Cl)c(Br)c1O (centres undefined)	27.4	-2.2	5.2	29.5*	16.7	40.1*
N#Cc1sc2nc(C3CC3)cc(-c3ccccc3)c2c1N	-10.4	-4.5	-2.1	4.0	2.1	·
Nc1[nH]n2c(=O)c3c(nc2c1N=Nc1ccc(Cl)cc1)CCCC3	3.8	2.6	6.6	31.0*	16.5	33.5*
COc1ccccc1N(C)S(=O)(=O)c1ccc(Cl)c(C(=O)N2CCC2)c1	2.9	4.2	-1.6	0.3	-4.3	·
CCc1cccc(C)c1NC(=O)CCCSc1nc2ccccc2s1	-7.7	-3.8	2.5	-9.3	0.8	·
O=C1/C(=C\c2ccco2)SC(=S)N1C1CCS(=O)(=O)C1 (centres undefined)	·	8.8	6.9	35.3*	31.0	-2.6
Cc1cc2nn(-c3ccc(F)cc3)nc2cc1N	7.2	-0.3	9.5	-4.6	14.8	·
O=C(Nc1ccccc1F)Nc1cccc2ccc(O)cc12	32.6	1.2	10.7	30.9*	18.6	43.2*
CCOC(=O)COc1c(Cl)cc(/C=C2\N=C(C)OC2=O)cc1OC	0.1	2.1	1.6	-1.1	2.4	·
COc1ccccc1C1(O)CCN(CC(=O)Nc2c(C)nn(C)c2C)CC1	1.9	8.8	-2.9	8.1	-2.1	·
SMILES	HTRA1 inhibitor	TCR CD3 inh	SIAE primary	ABHD4 inh	rCAG RNA binder	ABHD4 confirm
CC(=O)N1CCC(=NNc2nc3ccccc3[nH]2)CC1	·	-3.1	8.8	29.7*	4.3	6.9
O=C1C2C(C(=O)N1/N=C/c1cc([N+](=O)[O-])c(O)cc1O)C1C=CC2C12CC2 (centres undefined)	17.9	7.8	-1.0	30.8*	15.3	20.7
C[C@@H](C(=O)Nc1nc2ccc(F)cc2s1)N1C(=O)C2CC=CCC2C1=O (some centres undefined)	-4.8	-2.6	-4.0	-12.7	7.1	·
O=C(NC(NC(=S)Nc1cccc(C(=O)O)c1)C(Cl)(Cl)Cl)OCc1ccccc1 (centres undefined)	1.1	-0.9	0.5	2.2	6.3	·
CCCCNc1c(-c2cccc(-c3ccc(OC)cc3)c2)nc2ccc(C)cn12	-18.2	6.5	4.9	30.1*	1.1	35.4*
CC(=O)N=c1sc2nc3ccccc3nc2n1N(C(C)=O)C(C)=O	5.3	16.9	2.3	35.4*	3.0	3.3
CCCCCCCCCCOC(=O)Cn1c(COc2ccc(Cl)cc2)[n+](C)c2ccccc21	34.2	1.4	0.5	35.2*	10.7	54.7*
N#CCC(=O)NNc1c([N+](=O)[O-])cc(C(F)(F)F)cc1[N+](=O)[O-]	·	-8.0	6.5	42.6*	20.4	5.0
C=CCN(c1ccccc1C(=O)O)S(=O)(=O)c1ccc(NC(=O)OC)cc1	3.2	-3.6	-0.2	34.6*	-2.5	-5.7
COc1ccc(C(=O)N/C(=C\c2ccc(-c3cccc([N+](=O)[O-])c3)o2)C(=O)NCCCN2CCOCC2)cc1	0.7	1.1	-2.9	2.7	5.4	·
Cc1cc2c(cc1C)N(C(=O)CSC1=NCCS1)C(C)(C)c1ssc(=S)c1-2	30.1	3.2	8.5	37.0*	5.5	14.0
COc1ccc(S(=O)(=O)N/N=C(/C)c2ccncc2)c(OC)c1	7.1	-11.6	6.5	71.4*	-2.1	4.7
CCc1nnc(NS(=O)(=O)c2ccc(NC(=O)OC)cc2)s1	3.9	7.0	2.3	3.8	0.8	·
Cc1ccc(S(=O)(=O)N2[C@@H](c3ccc(F)cc3)C(C(=O)O)=CC[C@H]2c2cccc(C)c2)cc1	0.6	-10.2	0.8	5.4	8.8	·
O=C1CCC(=O)N1c1ccc(S(=O)(=O)Nc2ccc(Br)cc2)cc1	-8.3	-7.2	1.8	-5.6	3.6	·
CC(C)Oc1cccc(-c2n[nH]c(=S)n2N=Cc2ccc(O)cc2O)c1	·	·	-1.9	13.2	15.6	·
C=CCS/C(N)=N\N=C\c1cc(Br)cc([N+](=O)[O-])c1O	21.6	17.9	2.0	30.6*	16.6	6.5
N#Cc1c(N)nc2c3c(sc(=N)c2c1N)NC(=O)CC3c1ccccc1 (centres undefined)	25.8	17.0	-1.9	30.5*	17.6	-77.0
COc1ccc(/C=N/Nc2nnc(-c3ncc[nH]3)c3ccccc23)cc1	-3.8	·	·	·	·	·
CCOC(=O)c1c(C)[nH]c(O)c1C=Nc1ccc(Cl)cc1	24.0	11.6	0.7	59.1*	-1.4	7.8
Cc1ccc(-c2ccccc2)n1-c1ccc(C(=O)O)cc1	-8.0	-8.7	0.9	35.6*	4.7	-7.7
CCCCNc1c(-c2ccc(-c3cccc(Cl)c3)cc2)nc2ccccn12	-14.0	0.9	8.4	39.8*	2.2	31.7*
CCC(=O)Nc1cc(OC)c(NC(=S)Nc2ccccc2CC)cc1OC	4.3	2.8	11.2	42.6*	1.6	-4.7
